In brackets after ≈: the same amount, converted by molar mass.
How the values were obtained:
Haemophilus influenzae [1] = assay: Antimicrobial activity against drug-susceptible Haemophilus influenzae 1 after 20 hrs by agar dilution method; type: functional
Outline: (§1)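 Streptococci, H. influenzae and M. catarrhalis were precultured on blood agar plates. Suspensions of about 10⁶ CFU/ml were inoculated onto sensitivity disk agar supplemented with 5% horse blood and incubated at 37 °C for 20 h. MIC was read as the lowest drug concentration with no visible growth.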

Haemophilus influenzae [2] = assay: Antimicrobial activity against drug-susceptible Haemophilus influenzae 2 after 20 hrs by agar dilution method; type: functional; outline: as §1
Streptococcus pyogenes [3] = assay: Antimicrobial activity against Streptococcus pyogenes 3 expressing mefA after 20 hrs by agar dilution method; type: functional; outline: as §1
Haemophilus influenzae [4] = assay: Antimicrobial activity against drug-susceptible Haemophilus influenzae 4 after 20 hrs by agar dilution method; type: functional; outline: as §1
Moraxella catarrhalis [5] = assay: Antimicrobial activity against drug-susceptible Moraxella catarrhalis 1 after 20 hrs by agar dilution method; type: functional; outline: as §1
Streptococcus pneumoniae [6] = assay: Antimicrobial activity against drug-susceptible Streptococcus pneumoniae DP1 Type1 after 20 hrs by agar dilution method; type: functional; outline: as §1
Staphylococcus aureus [7] = assay: Antimicrobial activity against drug-susceptible Staphylococcus aureus 3 after 20 hrs by agar dilution method; type: functional
Outline: (§2)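 Agar dilution MIC. S. aureus seed culture was grown in sensitivity test broth. Cell suspension (about 10⁶ CFU/ml) was inoculated onto sensitivity disk agar with 5% horse blood and incubated at 37 °C for 20 h. MIC was the lowest drug concentration that prevented visible growth.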

Streptococcus pyogenes [8] = assay: Antimicrobial activity against drug-susceptible Streptococcus pyogenes 1 after 20 hrs by agar dilution method; type: functional; outline: as §1
Staphylococcus aureus [9] = assay: Antimicrobial activity against Staphylococcus aureus 6 expressing inducible ermC after 20 hrs by agar dilution method
Streptococcus pneumoniae [10] = assay: Antimicrobial activity against Streptococcus pneumoniae 9 expressing mefA after 20 hrs by agar dilution method; type: functional; outline: as §1
Moraxella catarrhalis [11] = assay: Antimicrobial activity against drug-susceptible Moraxella catarrhalis 2 after 20 hrs by agar dilution method; type: functional; outline: as §1
Staphylococcus aureus [12] = assay: Antimicrobial activity against drug-susceptible Staphylococcus aureus 209P JC-1 after 20 hrs by agar dilution method; type: functional; outline: as §2
Staphylococcus aureus [13] = assay: Antimicrobial activity against drug-susceptible Staphylococcus aureus 2 after 20 hrs by agar dilution method; type: functional; outline: as §2
Streptococcus pneumoniae [14] = assay: Antimicrobial activity against drug-susceptible Streptococcus pneumoniae 2 after 20 hrs by agar dilution method; type: functional; outline: as §1
Staphylococcus aureus [15] = assay: Antimicrobial activity against Staphylococcus aureus 5 expressing inducible ermB after 20 hrs by agar dilution method; type: functional; outline: as §2
Streptococcus pneumoniae [16] = assay: Antimicrobial activity against Streptococcus pneumoniae 7 expressing inducible ermB after 20 hrs by agar dilution method; type: functional; outline: as §1
Streptococcus pneumoniae [17] = assay: Antimicrobial activity against Streptococcus pneumoniae 10 expressing mefA after 20 hrs by agar dilution method; type: functional; outline: as §1
Streptococcus pneumoniae [18] = assay: Antimicrobial activity against drug-susceptible Streptococcus pneumoniae 3 after 20 hrs by agar dilution method; type: functional; outline: as §1
Streptococcus pneumoniae [19] = assay: Antimicrobial activity against Streptococcus pneumoniae 8 expressing inducible ermB after 20 hrs by agar dilution method; type: functional; outline: as §1
Haemophilus influenzae [20] = assay: Antimicrobial activity against drug-susceptible Haemophilus influenzae 3 after 20 hrs by agar dilution method; type: functional; outline: as §1

CCOC(=O)[C@H]1[C@H](C)O[C@@H](O[C@H]2[C@H](N(C)C)[C@@H](O)[C@H](O[C@H]3[C@@H](CC=O)C[C@@H](C)[C@@H](O)CN(C)CCC(C/C=C/c4ccnc5ccccc45)NC(=O)C[C@@H](OC(=O)CC)[C@@H]3OC)O[C@@H]2C)C[C@@]1(C)O (stereo in doubt)
MIC (Haemophilus influenzae [1]): 64 µg/mL (≈ 65.9 µM)
MIC (Haemophilus influenzae [2]): 4 µg/mL (≈ 4.12 µM)
MIC (Streptococcus pyogenes [3]): 2 µg/mL (≈ 2.06 µM)
MIC (Haemophilus influenzae [4]): 16 µg/mL (≈ 16.5 µM)
MIC (Moraxella catarrhalis [5]): 8 µg/mL (≈ 8.24 µM)
MIC (Streptococcus pneumoniae [6]): 0.25 µg/mL (≈ 0.257 µM)
MIC (Staphylococcus aureus [7]): 2 µg/mL (≈ 2.06 µM)
MIC (Streptococcus pyogenes [8]): 0.5 µg/mL (≈ 0.515 µM)
MIC (Staphylococcus aureus [9]): 4 µg/mL (≈ 4.12 µM)
MIC (Streptococcus pneumoniae [10]): 0.5 µg/mL (≈ 0.515 µM)
MIC (Moraxella catarrhalis [11]): 4 µg/mL (≈ 4.12 µM)
MIC (Staphylococcus aureus [12]): 4 µg/mL (≈ 4.12 µM)
MIC (Staphylococcus aureus [13]): 8 µg/mL (≈ 8.24 µM)
MIC (Streptococcus pneumoniae [14]): 0.25 µg/mL (≈ 0.257 µM)
MIC (Staphylococcus aureus [15]): 2 µg/mL (≈ 2.06 µM)

CCOC(=O)[C@H]1[C@H](C)O[C@@H](O[C@H]2[C@H](N(C)C)[C@@H](O)[C@H](O[C@H]3[C@@H](CC=O)C[C@@H](C)[C@@H](O)CN(C)CCC(CCCc4ccnc5ccccc45)NC(=O)C[C@@H](OC(=O)CC)[C@@H]3OC)O[C@@H]2C)C[C@@]1(C)O (stereo in doubt; form 2)
MIC (Haemophilus influenzae [1]): 64 µg/mL (≈ 65.8 µM)
MIC (Haemophilus influenzae [2]): 2 µg/mL (≈ 2.06 µM)
MIC (Streptococcus pyogenes [3]): 2 µg/mL (≈ 2.06 µM)
MIC (Streptococcus pneumoniae [16]): 64 µg/mL (≈ 65.8 µM)
MIC (Streptococcus pneumoniae [17]): 0.25 µg/mL (≈ 0.257 µM)
MIC (Haemophilus influenzae [4]): 8 µg/mL (≈ 8.22 µM)
MIC (Moraxella catarrhalis [5]): 8 µg/mL (≈ 8.22 µM)
MIC (Streptococcus pneumoniae [6]): 0.13 µg/mL (≈ 0.134 µM)
MIC (Staphylococcus aureus [7]): 2 µg/mL (≈ 2.06 µM)
MIC (Streptococcus pneumoniae [18]): 0.25 µg/mL (≈ 0.257 µM)
MIC (Streptococcus pyogenes [8]): 0.5 µg/mL (≈ 0.514 µM)
MIC (Staphylococcus aureus [9]): 4 µg/mL (≈ 4.11 µM)
MIC (Streptococcus pneumoniae [19]): 64 µg/mL (≈ 65.8 µM)
MIC (Haemophilus influenzae [20]): 16 µg/mL (≈ 16.4 µM)
MIC (Streptococcus pneumoniae [10]): 0.25 µg/mL (≈ 0.257 µM)
MIC (Moraxella catarrhalis [11]): 8 µg/mL (≈ 8.22 µM)
MIC (Staphylococcus aureus [12]): 4 µg/mL (≈ 4.11 µM)
MIC (Staphylococcus aureus [13]): 8 µg/mL (≈ 8.22 µM)
MIC (Streptococcus pneumoniae [14]): 0.25 µg/mL (≈ 0.257 µM)
MIC (Staphylococcus aureus [15]): 4 µg/mL (≈ 4.11 µM)

CCOC(=O)[C@H]1[C@H](C)O[C@@H](O[C@H]2[C@H](N(C)C)[C@@H](O)[C@H](O[C@H]3[C@@H](CC=O)C[C@@H](C)[C@@H](O)CN(C)CC(/C=C/Cc4ccnc5ccccc45)CCOC(=O)C[C@@H](OC(=O)CC)[C@@H]3OC)O[C@@H]2C)C[C@@]1(C)O (stereo in doubt; form 2)
MIC (Haemophilus influenzae [1]): 32 µg/mL (≈ 32.4 µM)
MIC (Haemophilus influenzae [2]; Haemophilus influenzae, 20 h, read-out: MIC): 4 µg/mL (≈ 4.06 µM)
MIC (Streptococcus pyogenes [3]): 0.25 µg/mL (≈ 0.253 µM)
MIC (Streptococcus pneumoniae [16]): 128 µg/mL (≈ 130 µM)
MIC (Streptococcus pneumoniae [17]): 0.06 µg/mL (≈ 0.0608 µM)
MIC (Haemophilus influenzae [4]): 16 µg/mL (≈ 16.2 µM)
MIC (Moraxella catarrhalis [5]): 2 µg/mL (≈ 2.03 µM)
MIC (Streptococcus pneumoniae [6]): 0.03 µg/mL (≈ 0.0304 µM)
MIC (Staphylococcus aureus [7]): 0.25 µg/mL (≈ 0.253 µM)
MIC (Streptococcus pyogenes [8]): 0.13 µg/mL (≈ 0.132 µM)
MIC (Staphylococcus aureus [9]): 0.5 µg/mL (≈ 0.507 µM)
MIC (Streptococcus pneumoniae [19]): 128 µg/mL (≈ 130 µM)
MIC (Haemophilus influenzae [20]): 16 µg/mL (≈ 16.2 µM)
MIC (Streptococcus pneumoniae [10]): 0.06 µg/mL (≈ 0.0608 µM)
MIC (Moraxella catarrhalis [11]): 2 µg/mL (≈ 2.03 µM)
MIC (Staphylococcus aureus [12]): 0.25 µg/mL (≈ 0.253 µM)
MIC (Staphylococcus aureus [13]): 1 µg/mL (≈ 1.01 µM)
MIC (Streptococcus pneumoniae [14]): 0.06 µg/mL (≈ 0.0608 µM)
MIC (Staphylococcus aureus [15]): 0.25 µg/mL (≈ 0.253 µM)

CCOC(=O)[C@H]1[C@H](C)O[C@@H](O[C@H]2[C@H](N(C)C)[C@@H](O)[C@H](O[C@H]3[C@@H](CC=O)C[C@@H](C)[C@@H](O)CN(C)CCC(/C=C/Cc4ccnc5ccccc45)NC(=O)C[C@@H](OC(=O)CC)[C@@H]3OC)O[C@@H]2C)C[C@@]1(C)O (stereo in doubt)
MIC (Haemophilus influenzae [1]): 32 µg/mL (≈ 32.9 µM)
MIC (Haemophilus influenzae [2]): 1 µg/mL (≈ 1.03 µM)
MIC (Streptococcus pyogenes [3]): 2 µg/mL (≈ 2.06 µM)
MIC (Streptococcus pneumoniae [16]): 64 µg/mL (≈ 65.9 µM)
MIC (Streptococcus pneumoniae [17]): 0.25 µg/mL (≈ 0.257 µM)
MIC (Haemophilus influenzae [4]): 16 µg/mL (≈ 16.5 µM)
MIC (Moraxella catarrhalis [5]): 4 µg/mL (≈ 4.12 µM)
MIC (Streptococcus pneumoniae [6]): 0.13 µg/mL (≈ 0.134 µM)
MIC (Staphylococcus aureus [7]): 1 µg/mL (≈ 1.03 µM)
MIC (Streptococcus pneumoniae [18]): 0.25 µg/mL (≈ 0.257 µM)
MIC (Streptococcus pyogenes [8]): 0.5 µg/mL (≈ 0.515 µM)
MIC (Staphylococcus aureus [9]): 2 µg/mL (≈ 2.06 µM)
MIC (Streptococcus pneumoniae [19]): 64 µg/mL (≈ 65.9 µM)
MIC (Haemophilus influenzae [20]): 8 µg/mL (≈ 8.24 µM)
MIC (Streptococcus pneumoniae [10]): 0.25 µg/mL (≈ 0.257 µM)
MIC (Moraxella catarrhalis [11]): 4 µg/mL (≈ 4.12 µM)
MIC (Staphylococcus aureus [12]): 2 µg/mL (≈ 2.06 µM)
MIC (Staphylococcus aureus [13]): 4 µg/mL (≈ 4.12 µM)
MIC (Streptococcus pneumoniae [14]): 0.25 µg/mL (≈ 0.257 µM)
MIC (Staphylococcus aureus [15]): 2 µg/mL (≈ 2.06 µM)

Reference: ChEMBL document CHEMBL1151705, “Novel azalides derived from 16-membered macrolides. Part II: Isolation of the linear 9-formylcarboxylic acid and its sequential macrocyclization with an amino alcohol or an azidoamine” (2008)
